Test results reported in ChEMBL document CHEMBL1130388, “Synthesis of racemic 6,7,8,9-tetrahydro-3-hydroxy-1H-1-benzazepine-2,5-diones as antagonists of N-methyl-d-aspartate (NMDA) and alpha-amino-3-hydroxy-5-methylisoxazole-4-propionic acid (AMPA) receptors” (J Med Chem, 1997).

Experiments:
[1] = biological target: Glutamate receptor ionotropic, AMPA (Rattus norvegicus) (UniProt P19491+P19492+P19493+P19490); test: Inhibition of Ionotropic glutamate receptor AMPA-preferring non-NMDA receptors was measured in oocytes expressing rat brain poly(A)+ RNA isolated from the cerebral cortex.; type: cell-based; conditions: Oocyte
[2] = biological target: Glutamate NMDA receptor (Rattus norvegicus) (UniProt P35439+Q00959+Q00960+Q00961+Q62645+Q8VHN2+Q9R1M7); test: Inhibition of N-methyl-D-aspartate glutamate receptor was measured in oocytes expressing cloned rat brain receptor subunits (NR1A/2C); type: cell-based; conditions: Oocyte
Outline: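 Xenopus oocytes expressing cloned rat NR1A/2C subunits, voltage-clamped at -70 mV. Currents were evoked by 1 μM glycine plus 100 μM glutamate. The apparent dissociation constant (Kb) was calculated from current inhibition assuming simple competitive antagonism, and reported with 95% confidence intervals adjusted to the linear scale.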

[3] = Selectivity index measured as the kb ratio of AMPA to that of NMDA.
Outline: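 Steady-state selectivity index: Kb at AMPA receptors (rat cortex poly(A)+ RNA oocytes, 10 μM AMPA) divided by Kb at NR1A/2C NMDA receptors (1 μM glycine, 100 μM glutamate), both from oocyte current inhibition at -70 mV.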

[4] = biological target: Glutamate receptor ionotropic, NMDA 1 (Rattus norvegicus, UniProt P35439); test: Antagonism of N-methyl-D-aspartate glutamate receptor 1 sites using [3H]DCKA as a radioligand

Kb [1] [nM]	Kb [2] [nM]	Selectivity index [3]	IC50 [4] [nM]	SMILES
510	4.1	120	–	CC1c2c(O)cc(=O)c(=O)[nH]c2C[C@H](Cl)[C@H]1Cl (stereo partly specified)
720	2.8	260	–	CCC1c2c(O)cc(=O)c(=O)[nH]c2C[C@H](Cl)[C@H]1Cl (stereo partly specified)
780	42	19	130	O=c1cc(O)c2c([nH]c1=O)C[C@H](Cl)[C@@H](Cl)C2

Further lines, the molecule ahead of its results:

SMILES	Kb [1] [nM]	Kb [2] [nM]	Selectivity index [3]	IC50 [4] [nM]
CC1Cc2[nH]c(=O)c(=O)cc(O)c2CC1C (stereo unspecified)	5300	120	44	–
O=c1cc(O)c2c([nH]c1=O)C1CCC2C1 (stereo unspecified)	–	2800	75	–
O=c1cc(O)c2c([nH]c1=O)CCCC2	23000	740	31	–
O=c1cc(O)c2c([nH]c1=O)C1CCC2CC1	79000	260	300	–
